Reference: paper PMC3495823 (Cell Cycle, 2012)

Key:
[1] = Octanol-PBS partition coefficient; format: physicochemical; settings: n-octanol/PBS, pH 7.4
Outline: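 Shake-flask method: 1 mg compound was dissolved in 1 mL octanol-saturated PBS pH 7.4 and shaken with 1 mL PBS-saturated octanol for 24 h at 37°C. Phases were separated by centrifugation (10,000 rpm, 10 min) and each was analysed by LC-MS/MS. LogD7.4 was calculated from the ratio of peak AUCs, each normalized to its injection volume.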

[2] = Tissue distribution by LC-MS/MS after intraperitoneal injection; format: in vivo, mouse; settings: 20 mg/kg i.p.
Outline: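 Mice received 20 mg/kg in peanut oil i.p. or by oral gavage; tissues and cardiac blood were taken 1, 4 and 24 h later, with brain cortex and cerebellum at 4 h. Weighed tissues (or 30 µL serum in water) were extracted three times with dichloromethane and analysed by ESI-positive LC-MS/MS. Levels came from peak AUC against calibration curves, with internal-standard normalization for quantification; three samples per point.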

[3] = normal mice, 4 hours after injection

CC(C)[C@H](CO)Nc1nc(Nc2ccc(C(=O)O)c(Cl)c2)c2ncn(C(C)C)c2n1 [PVB, purvalanol B]
logD [1]: 0.15 ± 0.002 | detection in kidney, spleen, pancreas, prostate lung and serum [2]: detected | overall tissue and serum levels compared with VMY [2]: lower than VMY | concentration in cerebellar tissue [2, 3]: not detected | concentration in cortical tissue [2, 3]: not detected
